A short description of data set [1]: Metabolic stability in human serum assessed as full length product remaining after 10 mins by HPLC. Format: ADME, cell-free. Conditions: read-out: Stability. The gist of the method: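 About 0.5 A260 units compound in 1% human serum in PBS, 37 °C; aliquot taken at 10 min, analysed by anion-exchange HPLC for percent intact full-length product.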
Data set [2] deals with T1, Toll-like receptor 8 (Homo sapiens) (UniProt Q9NR97).
T1 sequence (whole entry): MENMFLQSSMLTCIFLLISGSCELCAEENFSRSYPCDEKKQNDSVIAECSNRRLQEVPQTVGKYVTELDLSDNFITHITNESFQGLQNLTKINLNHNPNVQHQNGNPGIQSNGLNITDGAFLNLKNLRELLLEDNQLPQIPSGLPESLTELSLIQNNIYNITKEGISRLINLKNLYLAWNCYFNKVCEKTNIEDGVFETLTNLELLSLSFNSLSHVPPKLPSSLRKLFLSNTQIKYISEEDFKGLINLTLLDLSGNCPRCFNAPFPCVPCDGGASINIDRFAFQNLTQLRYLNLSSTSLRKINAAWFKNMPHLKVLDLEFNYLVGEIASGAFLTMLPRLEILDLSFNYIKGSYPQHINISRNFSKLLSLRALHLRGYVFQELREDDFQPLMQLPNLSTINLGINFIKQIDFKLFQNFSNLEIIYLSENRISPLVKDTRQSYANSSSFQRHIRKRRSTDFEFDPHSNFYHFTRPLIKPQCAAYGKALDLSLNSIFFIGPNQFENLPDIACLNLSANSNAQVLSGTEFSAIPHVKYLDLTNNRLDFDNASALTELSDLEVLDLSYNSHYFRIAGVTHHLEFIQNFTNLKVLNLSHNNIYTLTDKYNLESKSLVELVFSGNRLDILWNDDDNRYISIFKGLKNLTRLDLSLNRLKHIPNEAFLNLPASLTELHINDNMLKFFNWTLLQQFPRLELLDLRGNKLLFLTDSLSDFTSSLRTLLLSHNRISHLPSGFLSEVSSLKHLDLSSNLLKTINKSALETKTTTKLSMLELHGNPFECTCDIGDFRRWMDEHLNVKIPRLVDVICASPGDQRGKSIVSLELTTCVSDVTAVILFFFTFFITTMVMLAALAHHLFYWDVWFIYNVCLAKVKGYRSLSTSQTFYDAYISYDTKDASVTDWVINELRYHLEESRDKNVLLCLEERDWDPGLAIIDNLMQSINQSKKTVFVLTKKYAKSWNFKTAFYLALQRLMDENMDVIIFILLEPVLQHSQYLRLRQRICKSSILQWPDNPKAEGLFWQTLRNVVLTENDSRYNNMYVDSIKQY
In words: Activation of human TLR8 expressed in HEK293XL assessed as fold induction of NF-kappaB activity at 50 ug/ml after 18 hrs by reporter gene assay relative to control. The gist of the method: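 HEK293 cells stably expressing human TLR7 or TLR8, transiently transfected with SEAP reporter plasmid; medium replaced, SIMRA compounds added, 18 h incubation. Supernatant SEAP measured by QuantiBlue; expressed as fold increase in NF-κB activity over PBS control. Tabulated data at 50 μg/mL, representative of three independent experiments.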
(Reporter assays use an easily measured gene product as a stand-in for the process of interest.)

Data set [3] concerns the target T2, Toll-like receptor 9 (Mus musculus) (UniProt Q9EQU3).
T2 sequence (whole entry): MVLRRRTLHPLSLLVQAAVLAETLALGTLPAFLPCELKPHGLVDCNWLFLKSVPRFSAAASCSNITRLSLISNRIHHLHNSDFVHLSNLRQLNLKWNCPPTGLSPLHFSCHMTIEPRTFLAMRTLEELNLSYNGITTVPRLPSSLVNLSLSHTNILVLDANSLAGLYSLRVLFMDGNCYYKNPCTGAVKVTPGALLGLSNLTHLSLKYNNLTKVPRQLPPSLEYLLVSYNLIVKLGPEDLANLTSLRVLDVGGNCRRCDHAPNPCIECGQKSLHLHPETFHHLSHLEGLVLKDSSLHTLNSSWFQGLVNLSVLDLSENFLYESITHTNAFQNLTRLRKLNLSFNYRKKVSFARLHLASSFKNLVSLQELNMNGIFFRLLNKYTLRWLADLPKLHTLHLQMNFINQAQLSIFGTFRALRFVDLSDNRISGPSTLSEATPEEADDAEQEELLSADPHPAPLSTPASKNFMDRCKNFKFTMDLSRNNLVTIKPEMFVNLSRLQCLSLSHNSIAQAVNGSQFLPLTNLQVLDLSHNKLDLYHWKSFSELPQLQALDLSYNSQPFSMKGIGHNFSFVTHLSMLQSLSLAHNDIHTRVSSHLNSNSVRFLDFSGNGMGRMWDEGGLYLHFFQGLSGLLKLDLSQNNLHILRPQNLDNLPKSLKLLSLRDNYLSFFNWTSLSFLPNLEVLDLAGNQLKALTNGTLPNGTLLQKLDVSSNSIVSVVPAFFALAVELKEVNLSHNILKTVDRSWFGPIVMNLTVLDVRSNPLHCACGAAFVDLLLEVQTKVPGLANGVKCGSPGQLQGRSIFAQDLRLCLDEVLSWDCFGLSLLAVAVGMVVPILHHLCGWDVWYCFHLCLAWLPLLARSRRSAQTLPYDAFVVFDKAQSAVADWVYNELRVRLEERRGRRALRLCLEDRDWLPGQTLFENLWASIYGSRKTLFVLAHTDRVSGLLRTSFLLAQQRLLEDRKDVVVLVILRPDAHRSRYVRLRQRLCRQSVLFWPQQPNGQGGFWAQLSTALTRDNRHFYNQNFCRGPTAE
In words: Activation of mouse TLR9 expressed in HEK293 assessed as induction of NF-kappaB activity reporter gene assay. Format: cell-based.

The target of data set [4] is Toll-like receptor 3 (Homo sapiens) (UniProt O15455). In words: Activation of human TLR3 expressed in HEK293 assessed as induction of NF-kappaB activity reporter gene assay. Format: cell-based.
Sequence of Toll-like receptor 3 (Homo sapiens) (O15455 whole entry): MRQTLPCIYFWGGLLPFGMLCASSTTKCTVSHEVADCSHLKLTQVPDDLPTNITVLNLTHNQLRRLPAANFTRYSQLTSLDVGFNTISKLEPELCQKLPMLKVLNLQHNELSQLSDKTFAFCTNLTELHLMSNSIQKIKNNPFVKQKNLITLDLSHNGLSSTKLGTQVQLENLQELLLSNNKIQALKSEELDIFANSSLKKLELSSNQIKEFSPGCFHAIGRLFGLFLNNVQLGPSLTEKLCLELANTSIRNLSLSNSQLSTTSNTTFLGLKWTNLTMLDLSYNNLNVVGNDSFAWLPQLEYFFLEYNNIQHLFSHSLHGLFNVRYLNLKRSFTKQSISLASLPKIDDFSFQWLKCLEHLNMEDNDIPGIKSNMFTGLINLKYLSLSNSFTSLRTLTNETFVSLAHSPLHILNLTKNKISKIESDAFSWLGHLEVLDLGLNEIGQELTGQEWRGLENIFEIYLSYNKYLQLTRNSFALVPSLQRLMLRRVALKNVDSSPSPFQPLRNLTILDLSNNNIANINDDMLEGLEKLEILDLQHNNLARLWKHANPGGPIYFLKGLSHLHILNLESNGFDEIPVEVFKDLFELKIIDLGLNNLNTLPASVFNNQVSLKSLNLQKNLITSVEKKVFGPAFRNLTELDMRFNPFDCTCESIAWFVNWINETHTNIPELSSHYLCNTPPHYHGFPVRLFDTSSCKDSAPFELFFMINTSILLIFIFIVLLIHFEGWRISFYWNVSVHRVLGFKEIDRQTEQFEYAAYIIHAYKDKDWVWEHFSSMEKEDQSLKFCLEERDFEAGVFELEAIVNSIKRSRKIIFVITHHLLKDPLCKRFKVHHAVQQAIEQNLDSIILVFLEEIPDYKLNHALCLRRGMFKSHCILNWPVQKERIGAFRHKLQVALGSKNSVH
Data set [5] deals with Splenocyte. In words: Immunomodulatory activity in C57BL/6 mouse splenocytes bearing TLR7 receptor assessed as IL6 release at 100 ug/ml after 24 hrs by ELISA. Format: functional, cell-based. The gist of the method:
(§1)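 C57BL/6 splenocytes in RPMI 1640 with 10% FBS, penicillin/streptomycin, 2 mM L-glutamine, plated at 5 × 10^6 cells/mL; compounds in PBS added, 37 °C for 24 h. Supernatant IL-12 and IL-6 by ELISA; representative of three independent experiments.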
A general note: An ELISA detects its analyte on a solid surface through an enzyme-linked reagent.

In data set [6] the test system is Splenocyte. In words: Immunomodulatory activity in C57BL/6 mouse splenocytes bearing TLR7 receptor assessed as IL12 release at 100 ug/ml after 24 hrs by ELISA. Format: functional, cell-based. The essentials: as §1
Data set [7] has as its system PBMC. In words: Immunomodulatory activity in human PBMC assessed as induction of IL12 at 100 ug/ml after 24 hrs. Format: functional, cell-based. The gist of the method:
(§2)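 Human PBMCs plated at 5 × 10^6 cells/mL; compounds dissolved in PBS added at various concentrations, 37 °C for 24 h. Supernatant cytokines/chemokines quantified with human Luminex multiplex kit.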

Data set [8] concerns PBMC. The data set is described as follows: Immunomodulatory activity in human PBMC assessed as induction of TNFalpha at 100 ug/ml after 24 hrs. Type of data set: functional, cell-based. The essentials:
as §2

Data set [9] deals with PBMC. The data set is described as follows: Immunomodulatory activity in human PBMC assessed as induction of IFN-alpha at 100 ug/ml after 24 hrs.

The results in this text go back to ChEMBL document CHEMBL1154352, “Toll-like receptor 7 selective synthetic oligoribonucleotide agonists: synthesis and structure-activity relationship studies” (J Med Chem, 2009).

The source made the active and inactive calls. The calls are words filed in the database; no cut-off is given here.

For `Nc1ccn([C@@H]2O[C@H](COP(=O)(S)O[C@H]3[C@@H](O)[C@H](n4cnc5c(N)ncnc54)O[C@@H]3COP(=O)(S)O[C@H]3[C@@H](O)[C@H](n4cnc5c(N)ncnc54)O[C@@H]3CO)[C@@H](OP(=O)(S)OC[C@H]3O[C@@H](n4ccc(=O)[nH]c4=O)[C@H](O)[C@@H]3OP(=O)(S)OC[C@H]3O[C@@H](n4ccc5c(=O)[nH]c(N)nc54)[C@H](O)[C@@H]3OP(=O)(S)OC[C@H]3O[C@@H](n4cnc5c(N)ncnc54)[C@H](O)[C@@H]3OP(=O)(S)OC[C@H]3O[C@@H](n4ccc(N)nc4=O)[C@H](O)[C@@H]3OP(=O)(S)OC[C@H]3O[C@@H](n4ccc5c(=O)[nH]c(N)nc54)[C@H](O)[C@@H]3OP(=O)(S)OC[C@H]3O[C@@H](n4ccc(N)nc4=O)[C@H](O)[C@@H]3OP(=O)(S)OC[C@H]3O[C@@H](n4ccc(=O)[nH]c4=O)[C@H](O)[C@@H]3OP(=O)(S)OC[C@H]3O[C@@H](n4ccc(=O)[nH]c4=O)[C@H](O)[C@@H]3OP(=O)(S)OCC(O)COP(=O)(S)O[C@H]3[C@@H](O)[C@H](n4ccc(=O)[nH]c4=O)O[C@@H]3COP(=O)(S)O[C@H]3[C@@H](O)[C@H](n4ccc(=O)[nH]c4=O)O[C@@H]3COP(=O)(S)O[C@H]3[C@@H](O)[C@H](n4ccc(N)nc4=O)O[C@@H]3COP(=O)(S)O[C@H]3[C@@H](O)[C@H](n4ccc5c(=O)[nH]c(N)nc54)O[C@@H]3COP(=O)(S)O[C@H]3[C@@H](O)[C@H](n4ccc(N)nc4=O)O[C@@H]3COP(=O)(S)O[C@H]3[C@@H](O)[C@H](n4cnc5c(N)ncnc54)O[C@@H]3COP(=O)(S)O[C@H]3[C@@H](O)[C@H](n4ccc5c(=O)[nH]c(N)nc54)O[C@@H]3COP(=O)(S)O[C@H]3[C@@H](O)[C@H](n4ccc(=O)[nH]c4=O)O[C@@H]3COP(=O)(S)O[C@H]3[C@@H](O)[C@H](n4ccc(N)nc4=O)O[C@@H]3COP(=O)(S)O[C@H]3[C@@H](O)[C@H](n4cnc5c(N)ncnc54)O[C@@H]3COP(=O)(S)O[C@H]3[C@@H](O)[C@H](n4cnc5c(N)ncnc54)O[C@@H]3CO)[C@H]2O)c(=O)n1` (stereo partly drawn), in data set [1], the remaining at 10 min is 87%. Moreover, in data set [2], the fold change (FC) amounted to 0.4. Moreover, the outcome in [3] and in [4] was inactive. The outcome in [5] and in data set [6] was Active. The Activity is 250 pg/mL in data set [7] and 20.3 pg/mL in data set [8]. Also, the IFN-alpha in data set [9] worked out at 292 pg/mL.

Take `Nc1ccn([C@@H]2O[C@H](COP(=O)(S)O[C@H]3[C@@H](O)[C@H](n4cnc5c(N)ncnc54)O[C@@H]3CO)[C@@H](OP(=O)(S)OC[C@H]3O[C@@H](n4ccc5c(=O)[nH]c(N)nc54)[C@H](O)[C@@H]3OP(=O)(S)OC[C@H]3O[C@@H](n4ccc(=O)[nH]c4=O)[C@H](O)[C@@H]3OP(=O)(S)OC[C@H]3O[C@@H](n4ccc5c(=O)[nH]c(N)nc54)[C@H](O)[C@@H]3OP(=O)(S)OC[C@H]3O[C@@H](n4cnc5c(N)nc(N)nc54)[C@H](O)[C@@H]3OP(=O)(S)OC[C@H]3O[C@@H](n4cnc5c(N)ncnc54)[C@H](O)[C@@H]3OP(=O)(S)OC[C@H]3O[C@@H](n4ccc5c(=O)[nH]c(N)nc54)[C@H](O)[C@@H]3OP(=O)(S)OC[C@H]3O[C@@H](n4ccc(N)nc4=O)[C@H](O)[C@@H]3OP(=O)(S)OC[C@H]3O[C@@H](n4ccc(=O)[nH]c4=O)[C@H](O)[C@@H]3OP(=O)(S)OC[C@H]3O[C@@H](n4ccc(=O)[nH]c4=O)[C@H](O)[C@@H]3OP(=O)(S)OCC(O)COP(=O)(S)O[C@H]3[C@@H](O)[C@H](n4ccc(=O)[nH]c4=O)O[C@@H]3COP(=O)(S)O[C@H]3[C@@H](O)[C@H](n4ccc(=O)[nH]c4=O)O[C@@H]3COP(=O)(S)O[C@H]3[C@@H](O)[C@H](n4ccc(N)nc4=O)O[C@@H]3COP(=O)(S)O[C@H]3[C@@H](O)[C@H](n4ccc5c(=O)[nH]c(N)nc54)O[C@@H]3COP(=O)(S)O[C@H]3[C@@H](O)[C@H](n4cnc5c(N)nc(N)nc54)O[C@@H]3COP(=O)(S)O[C@H]3[C@@H](O)[C@H](n4cnc5c(N)nc(N)nc54)O[C@@H]3COP(=O)(S)O[C@H]3[C@@H](O)[C@H](n4ccc5c(=O)[nH]c(N)nc54)O[C@@H]3COP(=O)(S)O[C@H]3[C@@H](O)[C@H](n4ccc(=O)[nH]c4=O)O[C@@H]3COP(=O)(S)O[C@H]3[C@@H](O)[C@H](n4ccc5c(=O)[nH]c(N)nc54)O[C@@H]3COP(=O)(S)O[C@H]3[C@@H](O)[C@H](n4ccc(N)nc4=O)O[C@@H]3COP(=O)(S)O[C@H]3[C@@H](O)[C@H](n4cnc5c(N)ncnc54)O[C@@H]3CO)[C@H]2O)c(=O)n1` (stereo partly drawn): in [1], the remaining at 10 min stood at 74%. Further, the fold change (FC) in data set [2] was found to be 2. Also, the outcome in [3] and in data set [4] was inactive. The result in [5] and in data set [6] was Active. Moreover, the Activity in data set [7] was 864 pg/mL; in [8], 165 pg/mL. The IFN-alpha in data set [9] turned out to be 123 pg/mL.
